Source: ChEMBL document CHEMBL3120104, “Discovery of the first C-nucleoside HCV polymerase inhibitor (GS-6620) with demonstrated antiviral response in HCV infected patients” (J Med Chem, 2014)
≈ marks a conversion by molar mass, not a printed value.

Assays:
Hepatitis C virus = experiment: Antiviral activity against HCV genotype 1b infected in human HuH7 cells assessed as inhibition of viral replication after 3 days by luminescence assay; format: functional, organism-based, Hepacivirus hominis; conditions: Huh-7, 72 h
Summary of the method: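 Multiplex replicon assay carrying a renilla luciferase reporter, with stable GT1b, 1a and 2a replicons and chimeric 2b, 3a, 4a, 5a and 6a replicons. 2000 replicon cells/well in medium without Geneticin. Ten-step 1:3 serial dilutions, four replicates, 0.44% DMSO final. Incubated 3 days at 37 °C, 5% CO₂. Luminescence normalised to DMSO wells and to protease-inhibitor (ITMN-191) wells. EC50 from a four-parameter Hill fit.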

[1] = Aqueous solubility of the compound in phosphate buffer at pH 7 by reverse-phase UPLC-UV method; format: physicochemical
Summary of the method: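 Excess solid was suspended in pH 7 phosphate buffer at ambient temperature, sonicated, then stirred for at least 2 h. After centrifugation, the supernatant was quantified by reverse-phase UPLC-UV.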

[2] = Cytotoxicity against human HuH7 cells after 3 days by fluorescence assay; format: cell-based; conditions: Huh-7 cells
Summary of the method: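 Huh-7 HCV replicon cells were seeded at 2000 cells/well in medium without Geneticin. Compounds were added as ten-point 1:3 DMSO dilutions in quadruplicate (final DMSO 0.44%), with […] as the 100% cytotoxicity control. After 3 days at 37 °C, cells were washed and given 400 nM calcein AM for 30 min at RT, and fluorescence read at ex 490/em 520 nm. Signal was normalized to DMSO and puromycin wells, and CC50 taken from a four-parameter Hill fit.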

[3] = Lipophilicity, log D of the compound by HPLC/UV method; format: physicochemical
Summary of the method: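 A 10 mM DMSO stock was diluted 1:100 into 1:1 acetonitrile/water, shaken 30 min, and analysed by HPLC/UV on a C18 column with 20 mM ammonium acetate/acetonitrile mobile phase.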

[4] = Permeability across basolateral to apical side in human Caco2 cells at 10 uM after 1 to 2 hrs by LC/MS/MS analysis; format: ADME, cell-based; conditions: Caco-2, read-out: permeability
Summary of the method: (§1)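 Caco-2 monolayers were grown at least 21 days, and membrane integrity was checked by TEER after buffer equilibration. Test compound was dosed at 10 μM on the apical or basolateral side, in duplicate wells. Receiver samples at 1 and 2 h were precipitated with acetonitrile plus internal standard and run by LC/MS/MS.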

Syrian golden hamster [5] = experiment: Cmax in golden syrian hamster assessed as liver triphosphate level at 1 mg/kg, iv by LC/MS/MS analysis; format: ADME, organism-based, Mesocricetus auratus; design: dose 1 mg/kg, route intravenous; conditions: in vivo
Summary of the method: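 Golden Syrian hamsters in groups of 12, dosed iv at 1 mg-equiv/kg in EtOH/PEG400/water adjusted to pH 4 with HCl (0.5 mg-equiv/mL). Liver homogenised in ice-cold 70% MeOH with 0.1% KOH, 67 mM EDTA and 0.25 μM Cl-ATP internal standard, then centrifuged, dried and reconstituted. Triphosphate measured by LC/MS/MS; endogenous ATP checked for sample stability.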

[6] = Oral bioavailability in golden syrian hamster at 5 mg/kg; format: ADME, organism-based, Mesocricetus auratus; conditions: in vivo
[7] = Metabolic stability in human liver S9 fraction assessed as extraction at 2 uM after 90 mins by LC/MS/MS analysis; format: ADME, subcellular; conditions: read-out: Stability
Summary of the method: (§2)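 Compound at 2 μM was incubated with human intestinal or hepatic S9 fraction plus NADPH and UDPGA for 90 min at 37 °C. Time-point samples were quenched in aqueous acetonitrile/methanol with internal standard and analysed by LC/MS/MS. Half-life came from an exponential first-order fit, and hepatic extraction was predicted from half-life using the well-stirred model.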

[8] = Half life in human intestinal S9 fraction at 2 uM by LC/MS/MS analysis; format: ADME, Intestine; summary of the method: as §2
Syrian golden hamster [9] = experiment: Cmax in golden syrian hamster assessed as liver triphosphate level at 5 mg/kg, po by LC/MS/MS analysis; format: ADME, organism-based, Mesocricetus auratus; design: dose 5 mg/kg, route oral; conditions: in vivo
Summary of the method: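 Groups of 12 Golden Syrian hamsters were dosed orally at 5 mg-equiv/kg. Vehicle was EtOH/PEG400/water buffered with 50 mM pH 4 citrate at 2.5 mg-equiv/mL. Liver was homogenized in four volumes of ice-cold 0.1% KOH/67 mM EDTA in 70% MeOH containing 0.25 μM Cl-ATP, then centrifuged, dried and reconstituted in 1 mM ammonium phosphate pH 7.0. Triphosphate was measured by LC/MS/MS, with endogenous ATP checked for sample stability.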

[10] = Permeability across apical to basolateral side in human Caco2 cells at 10 uM after 1 to 2 hrs by LC/MS/MS analysis; format: ADME, cell-based; conditions: Caco-2, read-out: permeability; summary of the method: as §1
[11] = Oral absorption in beagle dog at 5 mg/kg, po by LC/MS/MS analysis; format: ADME, organism-based, Canis lupus familiaris; design: dose 5 mg/kg, route oral; conditions: in vivo
Summary of the method: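 Naive male beagle dogs were dosed once, orally at 5 mg/kg in EtOH/PEG 400/50 mM citrate buffer pH 4 (5/40/55), or intravenously at 0.5 mg/kg for reference. Plasma was sampled over 24 h and processed by acetonitrile precipitation. Bioavailability %F = AUC_po × Dose_iv / (AUC_iv × Dose_po).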

[12] = AUC (0 to infinity) in portal vein cannulated beagle dog at 0.5 mg/kg, iv by LC/MS/MS analysis; format: ADME, organism-based, Canis lupus familiaris; design: time infinity, dose 0.5 mg/kg, route intravenous; conditions: plasma
Summary of the method: (§3)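 Naive male beagle dogs got a single intravenous infusion of 0.5 mg/kg in EtOH/PEG 400/water 5/20/75, adjusted to pH 4 with HCl. EDTA-K3 blood was collected over 24 h and plasma isolated. Plasma was precipitated with acetonitrile to a final 60%, filtered, dried, reconstituted in 20% acetonitrile and analysed.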

[13] = AUC (0 to infinity) in jagular vein cannulated beagle dog at 0.5 mg/kg, iv by LC/MS/MS analysis; format: ADME, organism-based, Canis lupus familiaris; design: time infinity, dose 0.5 mg/kg, route intravenous; conditions: plasma; summary of the method: as §3
[14] = Metabolic stability in serum (unknown origin); format: ADME
Huh-7 = experiment: Prodrug coversion in human HuH7 cells assessed as triphosphate formation at 10 uM after 24 hrs by liquid chromatography coupled with mass spectrometry; format: ADME, cell-based; conditions: huh-7, 24 h
Summary of the method: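 Huh-7 cells carrying the GT1b replicon, grown to confluency in 12-well plates (0.88 × 10⁶ cells/well). Exposed 24 h to 10 μM compound, then washed with ice-cold saline and extracted overnight in frozen 70% methanol. Dried extract resuspended in 1 mM ammonium phosphate pH 8.5. Triphosphate quantified by LC/triple-quadrupole MS.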

| SMILES | EC50 (Hepatitis C virus) | solubility [1] | CC50 at 72 h [2] | logD [3] | Papp B→A at 10 µM [4] | Cmax (Syrian golden hamster [5]) | bioavailability [6] | hepatic extraction ratio at 1.5 h, 2 µM [7] | half-life at 2 µM [8] | Cmax (Syrian golden hamster [9]) | Papp A→B at 10 µM [10] | Fa [11] | AUC(0-inf) [12] | AUC(0-inf) [13] | Stability [14] | Drug metabolism (Huh-7) |
| --- | --- | --- | --- | --- | --- | --- | --- | --- | --- | --- | --- | --- | --- | --- | --- | --- |
| CCOC(=O)[C@H](C)NP(=O)(OC[C@H]1O[C@@](C#N)(c2ccc3c(N)ncnn23)[C@](C)(O)[C@@H]1O)Oc1ccccc1 (stereo partly drawn) | 1450 nM | 108 µg/mL (≈ 193 µM) | > 89000 nM | 1.6 | 2.98 ×10⁻⁶ cm/s | 4480 nM | 2.5% | 0.89 | 1.15 h | 570 nM | 0.17 ×10⁻⁶ cm/s | – | – | – | – | – |
| C[C@H](NP(=O)(OC[C@H]1O[C@@](C#N)(c2ccc3c(N)ncnn23)[C@](C)(O)[C@@H]1O)Oc1ccccc1)C(=O)OCC(C)(C)C (stereo partly drawn) | 180 nM | 115 µg/mL (≈ 191 µM) | 85000 nM | 2.3 | 29.1 ×10⁻⁶ cm/s | 5180 nM | 5.6% | 0.94 | 1.42 h | 1440 nM | 0.69 ×10⁻⁶ cm/s | 13% | 0.25 µM·h | 0.09 µM·h | – | – |
| CC(C)OC(=O)[C@H](C)NP(=O)(OC[C@H]1O[C@@](C#N)(c2ccc3c(N)ncnn23)[C@]2(C)OC(=O)O[C@H]12)Oc1ccccc1 (stereo partly drawn) | 1410 nM | – | > 89000 nM | 2.6 | – | 1920 nM | – | – | – | 590 nM | – | 29% | – | – | Stable | – |
| CC(C)OC(=O)[C@H](C)NP(=O)(OC[C@H]1O[C@@](C#N)(c2ccc3c(N)ncnn23)[C@](C)(O)[C@@H]1O)Oc1ccccc1 (stereo partly drawn) | 1050 nM | 306 µg/mL (≈ 533 µM) | > 89000 nM | 1.8 | 8.92 ×10⁻⁶ cm/s | 5650 nM | 1.9% | 0.9 | > 10.2 h | 530 nM | 0.16 ×10⁻⁶ cm/s | 10% | 0.99 µM·h | 0.16 µM·h | Stable | 20 µM |
| C[C@H](NP(=O)(OC[C@H]1O[C@@](C#N)(c2ccc3c(N)ncnn23)[C@](C)(O)[C@@H]1O)Oc1ccccc1)C(=O)OCc1ccccc1 (stereo partly drawn) | 330 nM | 0.05 µg/mL (≈ 0.0803 µM) | 63000 nM | 2.2 | 25.3 ×10⁻⁶ cm/s | – | – | 0.93 | 2.15 h | 860 nM | 3.35 ×10⁻⁶ cm/s | – | – | – | – | – |
| C#C[C@@]1(c2ccc3c(N)ncnn23)O[C@H](CO)[C@@H](O)[C@@]1(C)O | > 89000 nM | – | – | – | – | – | – | – | – | – | – | – | – | – | – | – |
| COC(=O)[C@H](C)NP(=O)(OC[C@H]1O[C@@](C#N)(c2ccc3c(N)ncnn23)[C@](C)(O)[C@@H]1O)Oc1ccccc1 (stereo partly drawn) | 1370 nM | – | > 89000 nM | 1.3 | 4.64 ×10⁻⁶ cm/s | 6350 nM | 0.9% | 0.9 | 3.17 h | 290 nM | 0.41 ×10⁻⁶ cm/s | – | – | – | – | – |
